Test results: ChEMBL document CHEMBL3588752, “Synthesis and in Vitro Anticancer Activity of the First Class of Dual Inhibitors of REV-ERBβ and Autophagy” (J Med Chem, 2015)
Activity calls are given as the source filed them. The calls are words filed in the database; no cut-off is given here.

Assays:
BT-474 [1] = experiment: Cytotoxicity against human BT474 cells assessed as reduction in cell number incubated for 72 hrs; assay type: functional, cell-based; conditions: BT-474, 72 h
Procedure, shortened: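 Cells seeded at 2000/well and left overnight, then exposed 72 h to seven 3-fold serial dilutions from 100 µM. Cell number read by CyQUANT DNA dye (independent of metabolism), relative to vehicle as 100%. BT-474 grown in high-glucose DMEM, 4 mM L-glutamine, 10% FBS, 0.25 mM pyruvate.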

HMEC = experiment: Cytotoxicity against HMEC cells assessed as reduction in cell number incubated for 72 hrs; assay type: cell-based; conditions: Homo sapiens
[2] = Toxicity against human BT474 cells assessed as reduction in cell number at 10 uM incubated for 16 hrs; assay type: cell-based; conditions: bt-474, 16 h
BT-474 [3] = experiment: Inhibition of autophagy in human BT474 cells assessed as increase in LC3-II protein levels at 10 uM by immunoblot method; assay type: functional, cell-based
Procedure, shortened: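 BT-474 exposed 4 h at 10 µM. Protein extracted in RIPA buffer and immunoblotted for LC3B and GAPDH in TBS-T with 5% BSA. HRP secondary at 1:20000, ECL detection. Band densitometry reported as LC3B/GAPDH ratio.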

BT-474 [4] = experiment: Lysosomotropic activity in human BT474 cells assessed as […] incubated for 24 hrs by lysosomotropy assay; assay type: functional, cell-based; conditions: BT-474, 24 h
Procedure, shortened: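 Seeded at 2000 cells/well overnight, then treated. Lysosomal staining (LysoTracker fluorescence) measured 24 h post-treatment. IC50 from concentration–response plots, mean ± SEM, N ≥ 6.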

[5] = biological target: T1, Nuclear receptor subfamily 1 group D member 2 (Homo sapiens) (UniProt Q14995); experiment: Inhibition of REV-ERBbeta in human BT474 cells assessed as increase in BMAL1 expression at 10 uM incubated for 16 hrs by immunoblot method; conditions: BT-474
T1 sequence (whole entry): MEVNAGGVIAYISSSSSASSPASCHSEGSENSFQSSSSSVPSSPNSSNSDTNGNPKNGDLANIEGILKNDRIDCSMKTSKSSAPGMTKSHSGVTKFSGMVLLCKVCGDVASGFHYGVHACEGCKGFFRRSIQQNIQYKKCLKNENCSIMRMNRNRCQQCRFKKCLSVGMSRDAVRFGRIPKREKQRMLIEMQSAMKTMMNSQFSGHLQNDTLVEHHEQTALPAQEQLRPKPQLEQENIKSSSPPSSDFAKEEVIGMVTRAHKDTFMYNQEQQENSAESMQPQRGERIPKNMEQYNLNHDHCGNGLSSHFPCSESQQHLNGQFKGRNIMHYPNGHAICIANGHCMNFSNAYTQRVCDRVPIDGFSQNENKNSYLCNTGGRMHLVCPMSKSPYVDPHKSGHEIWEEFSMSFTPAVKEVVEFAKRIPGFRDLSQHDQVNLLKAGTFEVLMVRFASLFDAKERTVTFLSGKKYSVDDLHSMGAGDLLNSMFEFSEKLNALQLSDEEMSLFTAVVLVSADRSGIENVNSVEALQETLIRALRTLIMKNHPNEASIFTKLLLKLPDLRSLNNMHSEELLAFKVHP

[6] = biological target: T1, Nuclear receptor subfamily 1 group D member 2 (Homo sapiens); experiment: Inhibition of REV-ERBbeta (unknown origin) expressed in HEK293 cells incubated for 24 hrs assessed as inhibition of receptor-mediated transcriptional repression by REV-ERB luciferase reporter assay; assay type: cell-based
Procedure, shortened: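 HEK-293 co-transfected with a REV-ERBβ expression plasmid and a reporter with two REV-ERB response elements driving Cypridina luciferase. Compounds added the next day; luciferase activity read after 24 h. IC50 from concentration–response plots, mean ± SEM, N ≥ 6.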

Row | Compound | IC50 (BT-474 [1]) | IC50 (HMEC) | also measured
1 | CN1CCN(Cc2cc(CNCc3ccccc3F)ccc2O)CC1 | > 100 µM |  | 
2 | CN1CCN(Cc2cc(CNC(C)(C)c3ccccc3F)ccc2O)CC1 | > 100 µM |  | 
3 | CCN1CCN(Cc2cc(CNC3(c4ccccc4F)CCCC3)ccc2O)CC1 | 39.3 µM | > 100 µM | 
4 | Oc1ccc(CNC2(c3ccccc3F)CCCC2)cc1CN1CCNCC1 | 31.9 µM | > 100 µM | 
5 | COc1ccc(CNC2(c3ccccc3F)CCCC2)cc1CN1CCN(C)CC1 | > 100 µM |  | 
6 | CN1CCN(Cc2cc(CN(C)C3(c4ccccc4F)CCCC3)ccc2O)CC1 | > 100 µM |  | 
7 | COc1cccc(C2(NCc3ccc(O)c(CN4CCN(C)CC4)c3)CCCC2)c1 | 11.8 µM | 13.1 µM | 
8 | CC(NCc1ccc(O)c(CN2CCN(C)CC2)c1)c1ccccc1F (configuration not stated) | > 100 µM |  | 
9 | CN1CCC(Cc2cccc(CNC3(c4ccccc4F)CCCC3)c2)CC1 | 15.5 µM | > 100 µM | Activity [2]: Non-toxic; inhibition (BT-474 [3]): Active; IC50 (BT-474 [4]): 10 µM; inhibition [5]: Active; inhibition [6]: Active
10 | CC1CCC(Cc2cccc(CNC3(c4ccccc4F)CCCC3)c2)CC1 (mixture of isomers) | > 100 µM |  | 
11 | Oc1ccc(CNC2(c3ccccc3F)CCCC2)cc1CN1CCOCC1 | > 100 µM |  | 
12 | CN1CCN(Cc2cc(CNC3(c4ccccc4F)CCCCC3)ccc2O)CC1 | 30.7 µM | > 100 µM | 
13 | Fc1ccccc1C1(NCc2cccc(CN3CCCCC3)c2)CCCC1 | 40 µM | > 100 µM | 
14 | CN1CCN(Cc2cc(CNC3(c4ccccc4)CCCC3)ccc2O)CC1 | 27.5 µM | > 100 µM | 
15 | CN1CCN(Cc2cc(C(=O)NC3(c4ccccc4F)CCCC3)ccc2O)CC1 | > 100 µM |  | 
